Calls of active or inactive are those of the source. The rule behind the calls is not given here.

We go through one compound from ChEMBL document CHEMBL4616671, “Identification of N-Phenyl-7H-pyrrolo[2,3-d]pyrimidin-4-amine Derivatives as Novel, Potent, and Selective NF-κB Inducing Kinase (NIK) Inhibitors for the Treatment of Psoriasis” (J Med Chem, 2020).

For data set [1], the target named is T1, Mitogen-activated protein kinase kinase kinase 14 (Homo sapiens, UniProt Q99558). The experiment in a line: Inhibition of recombinant N-terminal GST-fused human NIK (319 to 947 residues) expressed in baculovirus expression system incubated for 120 mins in presence of ATP by ADP-glo based luminescence assay. Put shortly:
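ADP-Glo luminescence assay with recombinant human MAP3K14. Buffer: Tris pH 7.5, 2 mM DTT, 2 mM MgCl₂, 100 µM Na₃VO₄, 0.02 mg/mL BSA, 5% DMSO; ATP 10 µM. Reaction 120 min at room temperature; ADP-Glo reagent 40 min, then detection reagent 40 min. Mean ± SD from two independent experiments.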
Target sequence in this assay (Q99558 whole entry, the tested form may be a part): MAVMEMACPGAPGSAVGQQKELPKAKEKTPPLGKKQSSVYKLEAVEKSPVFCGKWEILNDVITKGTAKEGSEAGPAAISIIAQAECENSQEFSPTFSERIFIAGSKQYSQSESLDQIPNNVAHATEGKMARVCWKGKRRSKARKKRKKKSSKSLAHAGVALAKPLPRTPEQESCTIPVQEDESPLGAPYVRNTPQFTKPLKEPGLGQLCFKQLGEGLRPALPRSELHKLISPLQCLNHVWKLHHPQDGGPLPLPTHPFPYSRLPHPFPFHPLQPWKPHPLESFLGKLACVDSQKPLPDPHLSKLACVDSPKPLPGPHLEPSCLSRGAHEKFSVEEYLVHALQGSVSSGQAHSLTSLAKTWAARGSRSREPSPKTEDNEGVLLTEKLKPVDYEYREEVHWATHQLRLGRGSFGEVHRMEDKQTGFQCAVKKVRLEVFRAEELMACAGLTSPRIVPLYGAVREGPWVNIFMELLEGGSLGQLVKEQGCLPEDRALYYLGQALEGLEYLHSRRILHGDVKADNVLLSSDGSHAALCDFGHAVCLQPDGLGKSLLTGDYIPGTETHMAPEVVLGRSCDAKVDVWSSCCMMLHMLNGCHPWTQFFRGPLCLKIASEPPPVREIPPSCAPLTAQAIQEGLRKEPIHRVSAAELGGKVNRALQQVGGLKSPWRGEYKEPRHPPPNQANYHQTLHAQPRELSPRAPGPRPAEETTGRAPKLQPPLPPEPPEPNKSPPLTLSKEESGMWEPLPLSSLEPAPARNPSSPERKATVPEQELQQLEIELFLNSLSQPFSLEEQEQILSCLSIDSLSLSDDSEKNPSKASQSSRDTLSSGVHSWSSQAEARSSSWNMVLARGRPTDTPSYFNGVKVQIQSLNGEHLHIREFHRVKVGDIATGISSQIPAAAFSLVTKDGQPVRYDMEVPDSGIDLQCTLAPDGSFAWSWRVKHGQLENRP

Data set [2] concerns the target Tyrosine-protein kinase JAK1 (Homo sapiens, UniProt P23458). Put plainly: Inhibition of human JAK1 using poly[Glu:Tyr] (4:1) as substrate in presence of [gamma33P]ATP by hotspot assay.
Data set [3] deals with T-cell. The experiment in a line: Antiinflammatory activity in mouse T cells assessed as inhibition of conA-induced induced T cell proliferation at 2 uM incubated for 48 hrs by CCK8 assay relative to control. In kind it is functional.
In data set [4] the test system is T-cell. Put plainly: Antiinflammatory activity in mouse T cells assessed as inhibition of conA-induced induced T cell proliferation at 0.4 uM incubated for 48 hrs by CCK8 assay relative to control. In kind it is functional.
The species entered for a further data set is Homo sapiens. Put plainly: Selectivity ratio of IC50 for human Aurora B to IC50 for human NIK.
Data set [5] can be described thus: Elimination half life in dog liver microsomes incubated for 10 mins followed by potassium phosphate buffer addition and measured after 5 to 60 mins by LC-MS/MS analysis. Particulars: read-out: beta t1/2. In kind it is ADME, Canis lupus familiaris, Microsome. The gist of the method: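 Rat, dog, monkey or human liver microsomes pre-incubated with compound at 37 °C for 10 min; reaction started after pre-warming and stopped at 5, 15, 30, 60 min with chilled quench containing tolbutamide and labetalol. No-cofactor control in 100 mM potassium phosphate for 60 min. LC-MS/MS analysis; first-order fit: k = −slope, T1/2 = 0.693/k, CLint = k/microsomal protein concentration.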

Data set [6] can be described thus: Intrinsic hepatic clearance in dog. In kind it is ADME, Canis lupus familiaris. Particulars: in vivo. Put shortly:
(§1)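 Scaled from microsomal intrinsic clearance: CLint,in vitro × microsomal protein per g liver × liver weight per kg body weight.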

Data set [7] in a line: Intrinsic hepatic clearance in rat. In kind it is ADME. Conditions: in vivo. Put shortly:
as §1

Data set [8] in a line: Initial plasma concentration in Sprague-Dawley rat at 1 mg/kg, iv administered as single bolus dose by LC-MS/MS analysis. In kind it is ADME, organism-based.
A short description of data set [9]: Half life in Sprague-Dawley rat at 1 mg/kg, iv administered as single bolus dose by LC-MS/MS analysis. In kind it is ADME, organism-based. Particulars: in vivo.
Data set [10] is described as follows: Clearance in Sprague-Dawley rat at 1 mg/kg, iv administered as single bolus dose by LC-MS/MS analysis. In kind it is ADME, organism-based. Conditions: in vivo.
Data set [11] can be described thus: AUC (0 to infinity) in Sprague-Dawley rat at 10 mg/kg, po administered via gavage by LC-MS/MS analysis. Particulars: in vivo. In kind it is ADME, organism-based. Also on record: dose 10 mg/kg, time infinity, route oral. Put shortly:
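Single oral gavage in SD rats, 3 per group, as a suspension in saline with 0.5% CMC-Na and 0.2% Tween 80, 1 mg/mL. Plasma protein-precipitated with ACN containing internal standards, then LC-MS/MS. AUC0-∞ by linear trapezoidal rule, noncompartmental analysis. Mean ± SD of three rats.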

Data set [12] can be described thus: Cmax in Sprague-Dawley rat at 10 mg/kg, po administered via gavage measured at 0.833 hrs by LC-MS/MS analysis. In kind it is ADME, organism-based. Details: dose 10 mg/kg, route oral. Conditions: in vivo.
The target in data set [13] is T1, Mitogen-activated protein kinase kinase kinase 14. The experiment in a line: Inhibition of NIK in human BEAS2B cells assessed as reduction in LPS-induced IL-6 level preincubated for 8 hrs followed by LPS stimulation and measured after 24 hrs by ELISA. In kind it is cell-based. Put shortly: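 BEAS-2B cells were grown in DMEM with 10% FBS, seeded at 5000 cells/well, and cultured 24 h at 37 °C in 5% CO2. Compounds were given at 7 concentrations from 10 μM to 0.014 μM (3 replicate wells), with dexamethasone as positive control. After 8 h, LPS (20 μg/mL solution) was added for 24 h. Supernatant IL-6 was read by human IL-6 ELISA; two biological replicates.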
Target sequence in this assay (Q99558 whole entry, looked up, the tested form may be a part): as the sequence (Q99558 whole entry, the tested form may be a part) above

Data set [14] deals with Mitogen-activated protein kinase kinase kinase 14 (Mus musculus) (UniProt Q9WUL6). Put plainly: Inhibition of NIK in mouse J774 cells assessed as reduction in LPS-induced TNFalpha mRNA level by SYBR green dye-based quantitative PCR analysis. In kind it is cell-based. The gist of the method:
(§2)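 LPS-stimulated J774 macrophages; mRNA quantified by qPCR using 4 µL cDNA plus 16 µL master mix per reaction. Mean ± SD of three biological replicates; significance by two-tailed Student's t-test against the model group.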

A further data set has as its system J774. The experiment in a line: Antiinflammatory activity in mouse J774 cells assessed as reduction in LPS-induced IL23 mRNA level by SYBR green dye-based quantitative PCR analysis. In kind it is functional, cell-based. Put shortly: as §2
Data set [15] relates to Mus musculus. Put plainly: Protection against IMQ-induced dermatitis in C57 mouse model of psoriasis assessed as reduction in roughness at 60 to 120 mg/kg, ig administered once daily starting from day 3 post IMQ-challenge and measured 2 days post-last dose of IMQ. In kind it is functional, organism-based. Put shortly:
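C57 mice given 5% imiquimod cream on the back once daily for 7 days; intragastric dosing 60 or 120 mg/kg once daily from day 3 to end, n = 6 per group. Dorsal skin phenotype assessed by imaging.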

Data set [16] deals with Mus musculus. Put plainly: Suppression of IMQ-induced epidermal acanthosis in ig dosed C57 mouse model of psoriasis assessed as reduction in epidermal thickness administered once daily starting from day 3 post IMQ-challenge and measured 2 days post-last dose of IMQ by hematoxylin-eosin staining based confocal laser scanning microscopy. In kind it is functional, organism-based. The gist of the method:
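IMQ-induced C57 mice (5% cream 7 days; 60 or 120 mg/kg i.g. daily from day 3, n = 6). Formalin-fixed, paraffin-embedded back skin cut at 3 µm and H&E stained. Epidermal thickness measured in six randomly chosen fields; blind evaluation by two pathologists.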

Data set [17] deals with Mus musculus. The experiment in a line: Suppression of IMQ-induced psoriasis in C57 mouse assessed as reduction in spleen index at 60 mg/kg, ig administered once daily starting from day 3 post IMQ-challenge and measured 2 days post-last dose of IMQ. In kind it is functional, organism-based. The gist of the method:
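IMQ-induced C57 mice (5% cream daily 7 days; i.g. daily from day 3 at the stated dose, n = 6). Spleen weighed per mouse at end of study.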

The subject of data set [18] is Mus musculus. Put plainly: Suppression of IMQ-induced psoriasis in ig dosed C57 mouse assessed as reduction in serum TNFalpha level administered once daily starting from day 3 post IMQ-challenge and measured 2 days post-last dose of IMQ by ELISA. In kind it is functional, organism-based. The gist of the method: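 Psoriasis-like dermatitis induced by 5% imiquimod cream on back skin of C57 mice, q.d. for seven days. Oral (i.g.) dosing q.d. at 60 or 120 mg/kg from day 3 to study end, n = 6 per group. At end, blood held at 4 °C for 12 h, then centrifuged. Serum TNFα measured by ELISA. Mean ± SEM.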

For data set [19], the system named is Mus musculus. The experiment in a line: Suppression of epidermal and dermal cell proliferation in C57 mouse model of IMQ-induced psoriasis assessed as reduction in Ki67 expression in back skin psoriatic lesions at 60 mg/kg, ig administered starting from day 3 post IMQ-challenge and measured 2 days post-last dose of IMQ by immunohistochemical analysis relative to control. In kind it is functional. Particulars: C57, topical. The gist of the method:
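C57 mice given 5% imiquimod cream on back skin q.d. for seven days. Gavage q.d. at 60 or 120 mg/kg from day 3, n = 6 per group. Back-skin frozen sections (6 µm) stained for Ki67 by IHC. % Ki67+ of total cells quantified and normalized to IMQ-only model group. Two-tailed t-test, mean ± SD.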

Sequence of Mitogen-activated protein kinase kinase kinase 14 (Mus musculus) (Q9WUL6 whole entry): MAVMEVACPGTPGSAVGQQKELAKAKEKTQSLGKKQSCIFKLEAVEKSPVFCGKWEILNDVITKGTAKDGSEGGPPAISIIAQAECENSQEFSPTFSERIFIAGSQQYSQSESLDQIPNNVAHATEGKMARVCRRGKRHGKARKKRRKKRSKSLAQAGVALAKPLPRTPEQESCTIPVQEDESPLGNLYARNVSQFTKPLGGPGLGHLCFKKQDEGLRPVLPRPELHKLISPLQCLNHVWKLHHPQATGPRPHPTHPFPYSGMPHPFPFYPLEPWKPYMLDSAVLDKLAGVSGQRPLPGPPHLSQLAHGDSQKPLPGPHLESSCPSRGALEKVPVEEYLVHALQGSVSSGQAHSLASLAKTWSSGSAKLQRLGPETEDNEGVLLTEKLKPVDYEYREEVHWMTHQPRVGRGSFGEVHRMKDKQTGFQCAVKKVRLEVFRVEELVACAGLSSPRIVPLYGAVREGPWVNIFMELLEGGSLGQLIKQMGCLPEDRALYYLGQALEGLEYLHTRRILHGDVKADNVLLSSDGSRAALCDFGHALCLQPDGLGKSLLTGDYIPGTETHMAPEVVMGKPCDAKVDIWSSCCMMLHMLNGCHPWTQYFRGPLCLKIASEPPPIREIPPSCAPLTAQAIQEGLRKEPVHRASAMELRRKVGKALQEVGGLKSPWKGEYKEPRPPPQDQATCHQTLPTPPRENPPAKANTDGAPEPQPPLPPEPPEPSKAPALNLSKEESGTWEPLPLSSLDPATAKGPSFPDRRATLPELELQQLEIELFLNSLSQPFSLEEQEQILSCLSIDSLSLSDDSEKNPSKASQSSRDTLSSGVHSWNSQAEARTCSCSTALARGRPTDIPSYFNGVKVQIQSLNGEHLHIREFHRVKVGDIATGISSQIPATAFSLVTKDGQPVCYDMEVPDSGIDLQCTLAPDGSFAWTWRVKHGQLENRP
Sequence of Tyrosine-protein kinase JAK1 (P23458 whole entry): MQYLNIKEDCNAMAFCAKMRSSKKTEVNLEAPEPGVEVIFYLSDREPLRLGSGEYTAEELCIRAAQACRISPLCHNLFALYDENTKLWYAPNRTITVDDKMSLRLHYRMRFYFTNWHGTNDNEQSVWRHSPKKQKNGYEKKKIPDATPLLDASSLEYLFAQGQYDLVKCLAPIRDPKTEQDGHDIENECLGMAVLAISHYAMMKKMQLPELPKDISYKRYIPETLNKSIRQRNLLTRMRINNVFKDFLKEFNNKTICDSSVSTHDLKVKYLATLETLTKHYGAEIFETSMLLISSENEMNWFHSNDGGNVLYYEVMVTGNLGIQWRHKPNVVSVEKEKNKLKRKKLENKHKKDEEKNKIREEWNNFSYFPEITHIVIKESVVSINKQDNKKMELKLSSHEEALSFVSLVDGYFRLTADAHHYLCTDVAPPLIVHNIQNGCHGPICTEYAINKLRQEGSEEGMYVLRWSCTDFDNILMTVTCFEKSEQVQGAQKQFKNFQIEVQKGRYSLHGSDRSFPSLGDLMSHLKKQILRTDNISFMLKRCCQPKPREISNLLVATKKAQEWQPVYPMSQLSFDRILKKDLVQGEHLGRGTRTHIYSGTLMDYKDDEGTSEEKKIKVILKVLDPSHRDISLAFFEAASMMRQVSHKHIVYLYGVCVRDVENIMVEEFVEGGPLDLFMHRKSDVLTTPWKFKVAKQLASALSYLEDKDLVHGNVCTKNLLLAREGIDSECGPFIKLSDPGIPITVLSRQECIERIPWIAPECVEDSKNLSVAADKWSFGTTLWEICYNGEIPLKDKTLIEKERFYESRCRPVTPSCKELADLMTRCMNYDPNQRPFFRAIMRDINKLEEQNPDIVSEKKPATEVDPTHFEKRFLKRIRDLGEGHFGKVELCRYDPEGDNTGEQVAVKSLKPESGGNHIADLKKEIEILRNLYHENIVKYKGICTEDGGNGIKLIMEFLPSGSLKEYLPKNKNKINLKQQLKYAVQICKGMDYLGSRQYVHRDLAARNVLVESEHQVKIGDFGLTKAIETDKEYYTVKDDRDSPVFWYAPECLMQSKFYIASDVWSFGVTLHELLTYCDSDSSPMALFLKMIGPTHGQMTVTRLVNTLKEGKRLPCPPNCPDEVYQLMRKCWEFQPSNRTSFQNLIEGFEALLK

As for `CC(O)(C#Cc1ccc(N2CCOCC2)c(Nc2ncnc3[nH]ccc23)c1)c1nccs1` (racemic), the IC50 in [1] came to 9.87 nM; in data set [2], 183 nM. Also, the inhibition at 2 µM in the data set on T-cell [3] came out at 62.3%. Further, the inhibition at 0.4 µM with T-cell [4] is 36%. In addition, the Ratio IC50 in the data set listed under Homo sapiens was 4 to 20. The half-life in data set [5] was 32.4 min; in data set [9] it was 56.6 min. Moreover, the CLH in data set [6] amounted to 62.4 mL/min/kg; in data set [7] it was 81 mL/min/kg. The compound further showed a C0 in data set [8] of 377 ng/mL. In data set [10], this compound registered a clearance of 40.3 mL/min/kg. Also, in [11], the AUC(0-inf) was found to be 2680 ng·h/mL. The same compound came in with a maximum concentration (Cmax) in data set [12] of 772 ng/mL. Also, the inhibition result (in data set [13]; with Mus musculus [16]; in the data set with Mus musculus [18]) was “Dose-dependent effect” in each case. Also, the inhibition entry (in data set [14]; in the data set on Mus musculus [17]) was “Active” each time. Also, the outcome in the data set with J774 and in the data set on Mus musculus [15] was Active. Also, the inhibition in vivo at 60 mg/kg in the data set with Mus musculus [19] turned out to be 55%.
